Screens: PubChem BioAssay, Johns Hopkins Ion Channel Center
Only some compounds are listed: those with a hit (about 3.7% of all), similar ones and a draw of the others.
KCNQ1 block = blocks the human KCNQ1 potassium channel; P51787; 1.3% of 310,000 active; CHO-K1 KCNQ1, FluxOR thallium flux fluorescence; active compounds read high; AID 2642; B-score at 10 µM;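 active means compounds whose thallium flux B-score, printed positive for inhibition, exceeds three library SD while starting fluorescence stays within three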;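 further: channel opened by potassium depolarization with thallium stimulus after 20 min compound exposure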
Target sequence (P51787 whole entry, looked up): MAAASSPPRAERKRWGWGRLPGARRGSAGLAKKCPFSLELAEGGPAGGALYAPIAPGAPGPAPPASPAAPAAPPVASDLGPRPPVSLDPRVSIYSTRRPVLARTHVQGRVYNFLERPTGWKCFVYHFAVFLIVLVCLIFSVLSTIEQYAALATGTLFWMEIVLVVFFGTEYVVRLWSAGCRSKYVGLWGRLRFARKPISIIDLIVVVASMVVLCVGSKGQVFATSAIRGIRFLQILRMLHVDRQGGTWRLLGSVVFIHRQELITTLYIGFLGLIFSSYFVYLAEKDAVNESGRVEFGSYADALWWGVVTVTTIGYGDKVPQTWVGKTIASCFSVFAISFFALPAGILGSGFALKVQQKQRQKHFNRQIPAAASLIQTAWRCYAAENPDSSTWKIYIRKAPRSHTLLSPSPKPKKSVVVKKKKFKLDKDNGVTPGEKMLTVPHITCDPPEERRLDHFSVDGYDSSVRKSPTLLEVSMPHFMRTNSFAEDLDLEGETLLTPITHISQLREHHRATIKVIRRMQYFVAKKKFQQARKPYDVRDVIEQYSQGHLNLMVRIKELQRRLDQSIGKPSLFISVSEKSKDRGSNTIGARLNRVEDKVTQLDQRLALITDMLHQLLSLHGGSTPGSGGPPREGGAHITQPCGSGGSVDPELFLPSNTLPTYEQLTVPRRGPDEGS
KCNK9 block = blocks the human KCNK9 two-pore domain potassium channel | Q9NPC2 | HEK293 KCNK9, FluxOR thallium flux fluorescence; active compounds read low | B-score at 10 µM | 1.2% of 310,000 active;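 active means ratio B-score over 3 SD below the library mean, with starting fluorescence within 5 SD of its mean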;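 further: negative B-score means less thallium flux so channel inhibition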
KCNQ1 pot = human KCNQ1 channel potentiation or activation | P51787 | B-score at 10 µM | AID 2648 | 0.35% of 310,000 active | CHO-K1 KCNQ1, thallium flux FluxOR fluorescence; active compounds read high;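 active means fluorescence ratio B-score, a plate-corrected score, at least three library SD, with initial intensity B-score within 5 SD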
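Assay system: CHO-K1 cells stably expressing KCNQ1; Medium: assay buffer with matched DMSO; Also added: K+/Tl+ depolarizing stimulus; Dosing: single dose; Timing: dye 90 min, compound 20 min, room temperature; Measured by: kinetic FluxOR thallium fluorescence, 10-s 1-Hz baseline, 110-s post-stimulus read; Read-out: peak-minus-minimum fluorescence over initial fluorescence, negative-control normalized, B-scored.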
KCNK3 inh = human KCNK3 channel inhibition, primary screen; CHO-KCNK3 thallium flux, FluxOR fluorescence; active compounds read low; B-score at 10 µM; 0.84% of 340,000 active; O14649;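 active means B-score under library mean minus 4 SD, starting fluorescence ratio at most library mean plus 5 SD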;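 further: more negative B-score means stronger inhibition of thallium flux through KCNK3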
Kir21 block = blocks the mouse Kir2.1 inward-rectifier potassium channel. 0.85% of 310,000 active. HEK293-Kir2.1, FluxOR thallium flux fluorescence; active compounds read low. AID 1672. B-score at 10 µM;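 active means fluorescence ratio B-score at or below minus 3 SD of library scores, with starting-brightness B-score within 2 SD, cut at about -4.2 in these data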;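 further: channel flux triggered by added potassium and thallium sulfate stimulus; B-score of peak minus minimum fluorescence over baseline after thallium stimulus; more negative B-score means stronger Kir2.1 block with less thallium influx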
hERG rescue = compounds protecting human hERG from proarrhythmic drug block | CHO-hERG, FluxOR thallium flux, dofetilide IC70 present | activation (rescue from dofetilide block), less the hit threshold, % at 10 µM | 0.51% of 310,000 active;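 active means activation above the mean of controls blocked by dofetilide plus 5 SD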;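 further: thallium influx through hERG after potassium depolarization seen as dye fluorescence rise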
KCNQ1 block val = human KCNQ1 channel inhibition, validation assay; AID 588353; 93% of 1,600 active; shares compounds with KCNQ1 block; KCNQ1 cell line, FluxOR thallium flux fluorescence; inhibition, % at 10 µM;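 active means primary screen active, with duplicate mean exceeding buffer control mean plus 3 SD of buffer wells, cut at about 28% in these data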
CHO Tl flux = counter-screen for KCNQ1 inhibitors: effect in parental CHO cells. fluorescence ratio (Tl flux) at 10 µM. shares compounds with KCNQ1 block. AID 588366. parental CHO-K1, FluxOR thallium flux fluorescence ratio; active compounds read low; zero means no signal rise above baseline. 21% of 1,600 active;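 active means mean of duplicate thallium-flux fluorescence ratios in parental host cells more than 5 SD below the buffer control mean, cut at about 0.38 in these data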;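 further: ratio is peak minus minimum fluorescence divided by baseline fluorescence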
KCNQ1 APC inh = blocks human KCNQ1 current in automated patch clamp | shares compounds with KCNQ1 block | KCNQ1-CHO cells | calls only at 10 µM | 20% of 490 active | AID 624120;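 active means KCNQ1 current drop exceeding 3 SD of negative control wells, seen in both duplicate runs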;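 further: steady state current during a 2 s step from -80 to +40 mV; negative values mean current inhibition and positive values mean potentiation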
KCNQ2 spec = selectivity of KCNQ1 inhibitors: inhibition of rat KCNQ2 channel; shares compounds with KCNQ1 block; 71% of 1,600 active; KCNQ2 cells, FluxOR thallium flux fluorescence; AID 651746; inhibition, % at 10 µM;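 active means mean percent inhibition of the KCNQ2 thallium signal more than 5 SD above the buffer-only control wells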;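 further: KCNQ2 expressed in CHO cells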
KCNQ1-KCNE1 inh = human KCNQ1/KCNE1 inhibition in KCNQ1 specificity screen | shares compounds with KCNQ1 block | KCNQ1/KCNE1 cells, FluxOR thallium flux fluorescence | inhibition, % at 10 µM | 77% of 1,600 active | AID 652147;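 active means mean percent inhibition of duplicate wells above the buffer-only control mean plus 3 SD of those controls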
KCNK9 inh conf = human KCNK9 inhibitor confirmation; shares compounds with KCNK9 block; HEK293 KCNK9 cells, FluxOR thallium flux fluorescence; inhibition, % at 10 µM; 43% of 4,900 active;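 active means thallium signal inhibited by more than 5 SD of the compound-free buffer control wells, on both duplicate plates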
Kir2-1 spec = mouse Kir2.1 off-target activity of KCNK9 modulators. inhibition, % at 10 µM. Kir2.1 cells, FluxOR thallium flux fluorescence. AID 492993. 4% of 4,900 active. shares compounds with KCNK9 block;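 active means thallium signal drop more than 5 SD beyond the mean of the no-compound control wells, seen in both duplicate plates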;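 further: signal is fluorescence rise after thallium addition divided by baseline fluorescence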
HEK293 Tl ctr = non-induced cell nonspecific activity of KCNK9 modulators; shares compounds with KCNK9 block; non-induced KCNK9-HEK293, FluxOR thallium flux; inhibition, % at 10 µM; 40% of 4,900 active; AID 492997;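 active means thallium signal drop beyond 5 SD of the untreated control mean, on both duplicate plates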
KCNK3 confirm = human KCNK3 channel inhibition, confirmation assay; shares compounds with KCNK3 inh; CHO-KCNK3 thallium flux, FluxOR fluorescence; 0% buffer, 100% carvedilol maximal block; ratio percent of control, % at 10 µM; 99% of 2,400 active;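 active means ratio percent of control, averaged over triplicates, above buffer control mean plus 5 SD, cut at about 64% in these data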;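 further: ratio is the fluorescence rise from min to max over baseline after thallium stimulus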
KCNK3 uninduced = activity in cells without induced KCNK3 expression; AID 651747; thallium flux ratio (lower = more inhibition) at 10 µM; 40% of 2,400 active; shares compounds with KCNK3 inh; non-induced KCNK3 parental cells, FluxOR thallium flux; active compounds read low;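 active means thallium flux ratio, averaged over three wells, more than 5 SD below the buffer control mean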;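 further: host cells are CHO cells without KCNK3 induction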
A number is an active result.

Results for CCOc1ccc(C(C)=O)cc1CN1C(=O)NC(C)(C2CC2)C1=O (stereo unspecified) ?
KCNQ1 block: inactive; KCNK9 block: inactive; KCNQ1 pot: inactive; KCNK3 inh: inactive; Kir21 block: inactive; hERG rescue: inactive

Results for Cc1ccc(C(=O)NC(=S)Nc2ccc(CN3CCCCC3)cc2)c(C)c1 ?
KCNQ1 block: 6; KCNK9 block: inactive; KCNQ1 pot: inactive; KCNK3 inh: inactive; Kir21 block: inactive; hERG rescue: inactive; KCNQ1 block val: 57.5; CHO Tl flux: inactive; KCNQ2 spec: 67.0%; KCNQ1-KCNE1 inh: 63.0%

What do the screens show for `O=C(Nc1ccc2c(c1)OCCO2)c1cc2sccc2n1Cc1ccc(F)cc1`?
KCNQ1 block: inactive; KCNK9 block: -12; KCNQ1 pot: inactive; KCNK3 inh: -11; Kir21 block: inactive; hERG rescue: inactive; KCNK9 inh conf: 46%; Kir2-1 spec: inactive; HEK293 Tl ctr: 30%; KCNK3 confirm: 120; KCNK3 uninduced: 0.12

What do the screens show for `Cc1c(C)c2cc3c(C)coc3cc2oc1=O`?
KCNQ1 block: inactive; KCNK9 block: inactive; KCNQ1 pot: inactive; KCNK3 inh: inactive; Kir21 block: inactive; hERG rescue: inactive

Results for CC(C)CNC(=S)N1CCN(c2nc(-c3ccc(Cl)cc3)cs2)CC1 ?
KCNQ1 block: 11; KCNK9 block: inactive; KCNQ1 pot: inactive; KCNK3 inh: -9.76; Kir21 block: inactive; hERG rescue: inactive; KCNQ1 block val: 159.0; CHO Tl flux: inactive; KCNQ1 APC inh: inactive; KCNQ2 spec: 127.7%; KCNQ1-KCNE1 inh: 141.5%; KCNK3 confirm: 140.3; KCNK3 uninduced: 0.123

Results for O=C(Nc1ccncc1)c1ccc(Cl)c(S(=O)(=O)N2CCc3ccccc32)c1 ?
KCNQ1 block: 10; KCNK9 block: inactive; KCNQ1 pot: inactive; KCNK3 inh: -10.4; Kir21 block: inactive; hERG rescue: inactive; KCNQ1 block val: 134.5; CHO Tl flux: 0.294; KCNQ2 spec: 94.0%; KCNQ1-KCNE1 inh: 134.0%; KCNK3 confirm: 136.0; KCNK3 uninduced: 0.158

Results for COc1ccc(Cl)cc1C(=O)Nc1ccccc1N1CCCCC1 ?
KCNQ1 block: 7; KCNK9 block: -8.9; KCNQ1 pot: inactive; KCNK3 inh: -8.9; Kir21 block: inactive; hERG rescue: inactive; KCNQ1 block val: 103; CHO Tl flux: inactive; KCNQ1 APC inh: inactive; KCNQ2 spec: 99%; KCNQ1-KCNE1 inh: 146%; KCNK9 inh conf: 50%; Kir2-1 spec: inactive; HEK293 Tl ctr: 46%; KCNK3 confirm: 107; KCNK3 uninduced: inactive

What do the screens show for `CC(C)c1nc(N2CCN(C(=O)c3ccccc3)CC2)c(C#N)c2c1COC(C)(C)C2`?
KCNQ1 block: inactive; KCNK9 block: inactive; KCNQ1 pot: inactive; KCNK3 inh: inactive; Kir21 block: inactive; hERG rescue: inactive; KCNK9 inh conf: inactive; Kir2-1 spec: inactive; HEK293 Tl ctr: inactive

Results for CCN(C(=O)c1cc2c(s1)-c1ccccc1OC2)c1cc(OC)ccc1OC ?
KCNQ1 block: 7; KCNK9 block: -16.9; KCNQ1 pot: inactive; KCNK3 inh: -13.9; Kir21 block: inactive; hERG rescue: inactive; KCNQ1 block val: 110.5; CHO Tl flux: 0.374; KCNQ2 spec: 96.0%; KCNQ1-KCNE1 inh: 185.0%; KCNK9 inh conf: 68.0%; Kir2-1 spec: inactive; HEK293 Tl ctr: 31.5%; KCNK3 confirm: 131.7; KCNK3 uninduced: 0.118

What do the screens show for `Cc1cc(C)cc(OCC(O)CN2CCC(CN3C(=O)c4cccc5cccc(c45)C3=O)CC2)c1` (stereo unspecified)?
KCNQ1 block: 9; KCNK9 block: inactive; KCNQ1 pot: inactive; KCNK3 inh: -9.54; Kir21 block: inactive; hERG rescue: inactive; KCNQ1 block val: 128.5; CHO Tl flux: inactive; KCNQ1 APC inh: inactive; KCNQ2 spec: 99.0%; KCNQ1-KCNE1 inh: 138.5%; KCNK9 inh conf: inactive; Kir2-1 spec: inactive; HEK293 Tl ctr: inactive; KCNK3 confirm: 110.7; KCNK3 uninduced: inactive

Results for CC(C)NC(=S)NNc1nc2ccccc2s1 ?
KCNQ1 block: inactive; KCNK9 block: inactive; KCNQ1 pot: inactive; KCNK3 inh: inactive; Kir21 block: inactive; hERG rescue: inactive

How did Cc1ccc(-n2c(-c3ccccc3)c[n+]3c2CCc2ccccc2-3)c(C)c1 do in these assays?
KCNQ1 block: 15; KCNK9 block: -13; KCNQ1 pot: inactive; KCNK3 inh: -9.9; Kir21 block: -8.2; hERG rescue: inactive; KCNQ1 block val: 98; CHO Tl flux: 0.38; KCNQ2 spec: 95%; KCNQ1-KCNE1 inh: 34%; KCNK9 inh conf: 46%; Kir2-1 spec: 64%; HEK293 Tl ctr: 36%

What do the screens show for `CCOc1ccc(N(C)S(=O)(=O)c2cc(-c3cc(C)no3)ccc2CC)cc1`?
KCNQ1 block: 13; KCNK9 block: -7.8; KCNQ1 pot: inactive; KCNK3 inh: -13; Kir21 block: inactive; hERG rescue: inactive; KCNQ1 block val: 98; CHO Tl flux: 0.36; KCNQ2 spec: 118%; KCNQ1-KCNE1 inh: 138%; KCNK3 confirm: 123; KCNK3 uninduced: 0.14

Results for O=C(CN1C(=O)c2ccccc2S1(=O)=O)NCCSCc1c(F)cccc1Cl ?
KCNQ1 block: inactive; KCNK9 block: inactive; KCNQ1 pot: inactive; KCNK3 inh: inactive; Kir21 block: inactive; hERG rescue: inactive
